# ChEMBL document CHEMBL1124260, “Synthesis and antitumor activity of quaternary ellipticine glycosides, a series of novel and highly active antitumor agents” (1988)
# Key:
# Mus musculus [1] = assay: Number of survivors out of 6 ip implanted L1210 leukemia mouse, tested after 80 days at 30 mg/kg; assay type: functional; details: route intraperitoneal
# How it was run: (§1)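 Female BDF1 mice implanted ip with ascitic fluid holding 10^5 L1210 cells. Saline-dissolved drug given ip daily on days 1-5, starting 24 h after implant. Six mice per dose group, followed 80 days. Survivors/total counted at day 80; ILS % from mean survival time vs controls.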
# Mus musculus [2] = assay: Antitumor activity against ip implanted P388 leukemia in mouse after ip administration of 1.25 mg/kg for 5 days expressed as increase in mean life span; assay type: functional; details: 120 h, route intraperitoneal
# How it was run: (§2)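 Saline-dissolved drug was given ip daily for 5 consecutive days, beginning 24 h post-transplant. ILS % was calculated from treated vs control mean survival time over an 80-day observation period.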
# Mus musculus [3] = assay: Antitumor activity against ip implanted P388 leukemia in mouse after ip administration of 5 mg/kg for 5 days expressed as increase in mean life span; assay type: functional; details: 120 h, route intraperitoneal; how it was run: as §2
# Mus musculus [4] = assay: Antitumor activity against ip implanted P388 leukemia in mouse after ip administration of 10 mg/kg for 5 days expressed as increase in mean life span; assay type: functional; details: 120 h, route intraperitoneal; how it was run: as §2
# Mus musculus [5] = assay: Effect on ip implanted syngeneic B16 melanoma by ip administration of 20 mg/kg for 9 days measured as increase in mean life span; details: 216 h
# Mus musculus [6] = assay: Antitumor activity against ip implanted L1210 leukemia in mouse after ip administration of 1.25 mg/kg for 5 days expressed as increase in mean life span; assay type: functional; details: 120 h, route intraperitoneal
# How it was run: (§3)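 Drug was dissolved in 0.9% NaCl, diluted just before use and given ip once daily for 5 consecutive days, starting 24 h after transplant. ILS % = mean survival time of treated vs control mice, observed for 80 days.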
# Mus musculus [7] = assay: Antitumor activity against ip implanted L1210 leukemia in mouse after iv administration of 8 mg/kg for 5 days expressed as increase in mean life span; details: 120 h
# Mus musculus [8] = assay: Number of survivors out of 6 ip implanted P388 leukemia in mouse after ip administration of 40 mg/kg after 80 days; assay type: functional; details: route intraperitoneal
# How it was run: (§4)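 P388 leukemia, 10^6 ascitic cells implanted ip in female BDF1 mice. Drug in saline given ip for 5 consecutive days from 24 h after transplant. Groups of six per dose level. Survivors/total recorded at the 80-day end of observation; ILS % from treated/control mean survival time.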
# Mus musculus [9] = assay: Antitumor activity against ip implanted P388 leukemia in mouse after ip administration of 40 mg/kg for 5 days expressed as increase in mean life span; assay type: functional; details: 120 h, route intraperitoneal; how it was run: as §2
# Mus musculus [10] = assay: Antitumor activity against ip implanted L1210 leukemia in mouse after ip administration of 40 mg/kg for 5 days expressed as increase in mean life span; assay type: functional; details: 120 h, route intraperitoneal; how it was run: as §3
# Mus musculus [11] = assay: Number of survivors out of 6 ip implanted P388 leukemia in mouse after ip administration of 10 mg/kg after 80 days; assay type: functional; details: route intraperitoneal; how it was run: as §4
# Mus musculus [12] = assay: Effect on ip implanted syngeneic B16 melanoma by ip administration for 9 days at 10 mg/kg was measured as increase in mean life span; details: 216 h
# Mus musculus [13] = assay: Effect on ip implanted syngeneic B16 melanoma by ip administration for 9 days at 5 mg/kg was measured as increase in mean life span; details: 216 h
# Mus musculus [14] = assay: Number of survivors out of 6 ip implanted L1210 leukemia in mouse after ip administration of 40 mg/kg after 80 days; assay type: functional; details: route intraperitoneal; how it was run: as §1
# Mus musculus [15] = assay: Antitumor activity against ip implanted L1210 leukemia in mouse after ip administration of 20 mg/kg for 5 days expressed as increase in mean life span; assay type: functional; details: 120 h, route intraperitoneal; how it was run: as §3
# Mus musculus [16] = assay: Inhibition of sc implanted syngeneic colon 38 carcinoma by ip administration at 30 mg/kg on 1, 3, 5, 7, 9 days measured as inhibition ratio; assay type: functional; details: route intraperitoneal
# How it was run: (§5)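 Tumor homogenate (70 mg) implanted into the axillary region of female BDF1 mice. Drug dissolved in 0.9% NaCl and diluted with saline just before use, then given ip on days 1, 3, 5, 7 and 9. Tumor length and width were measured by caliper on day 20 after inoculation and converted to estimated weight. Result reported as treated vs control tumor weight, T/C %.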
# Mus musculus [17] = assay: Antitumor activity against ip implanted L1210 leukemia in mouse after ip administration of 5 mg/kg for 5 days expressed as increase in mean life span; assay type: functional; details: Mus musculus, L1210, ip, 120 h, route intraperitoneal; how it was run: as §3
# Mus musculus [18] = assay: Antitumor activity against ip implanted P388 leukemia in mouse after iv administration of 32 mg/kg for 5 days expressed as increase in mean life span; details: 120 h
# Mus musculus [19] = assay: Antitumor activity against ip implanted L1210 leukemia in mouse after ip administration of 30 mg/kg for 5 days expressed as increase in mean life span; assay type: functional; details: Mus musculus, L1210, ip, 120 h, route intraperitoneal; how it was run: as §3
# Mus musculus [20] = assay: Antitumor activity against ip implanted P388 leukemia in mouse after ip administration of 20 mg/kg for 5 days expressed as increase in mean life span; assay type: functional; details: 120 h, route intraperitoneal; how it was run: as §2
# Mus musculus [21] = assay: Antitumor activity against ip implanted L1210 leukemia in mouse after iv administration of 16 mg/kg for 5 days expressed as increase in mean life span; details: 120 h
# Mus musculus [22] = assay: Number of survivors out of 6 ip implanted L1210 leukemia in mouse after ip administration of 10 mg/kg after 80 days; assay type: functional; details: route intraperitoneal; how it was run: as §1
# Mus musculus [23] = assay: Antitumor activity against ip implanted L1210 leukemia in mouse after iv administration of 32 mg/kg for 5 days expressed as increase in mean life span; details: 120 h
# Mus musculus [24] = assay: Number of survivors out of 6 ip implanted L1210 leukemia in mouse after ip administration of 20 mg/kg after 80 days; assay type: functional; details: route intraperitoneal; how it was run: as §1
# Mus musculus [25] = assay: Antitumor activity against ip implanted L1210 leukemia in mouse after ip administration of 10 mg/kg for 5 days expressed as increase in mean life span; assay type: functional; details: route intraperitoneal, 10 mg/kg; how it was run: as §3
# Mus musculus [26] = assay: Number of survivors out of 6 ip implanted P388 leukemia in mouse after ip administration of 20 mg/kg after 80 days; assay type: functional; details: route intraperitoneal; how it was run: as §4
# Mus musculus [27] = assay: Inhibition of sc implanted syngeneic colon 38 carcinoma by ip administration at 20 mg/kg on 1, 3, 5, 7, 9 days measured as inhibition ratio; assay type: functional; details: route subcutaneous; how it was run: as §5
# Mus musculus [28] = assay: Inhibition of sc implanted syngeneic colon 38 carcinoma by ip administration at 40 mg/kg on 1, 3, 5, 7, 9 days measured as inhibition ratio; assay type: functional; details: route subcutaneous; how it was run: as §5
# Mus musculus [29] = assay: Antitumor activity against ip implanted syngeneic P388 leukemia in mouse after ip administration of 60 mg/kg for 5 days expressed as increase in mean life span; assay type: functional; details: 120 h, route intraperitoneal; how it was run: as §2
# Mus musculus [30] = assay: Antitumor activity against ip implanted L1210 leukemia in mouse after ip administration of 120 mg/kg for 5 days expressed as increase in mean life span; assay type: functional; details: 120 h, route intraperitoneal; how it was run: as §3
# Mus musculus [31] = assay: Antitumor activity against ip implanted P388 leukemia in mouse after iv administration of 2.5 mg/kg for 5 days expressed as increase in mean life span; details: 120 h
# Mus musculus [32] = assay: Effect on ip implanted syngeneic B16 melanoma by ip administration for 9 days at 2.5 mg/kg was measured as increase in mean life span; details: 216 h
# Mus musculus [33] = assay: Number of survivors out of 6 ip implanted P388 leukemia in mouse after ip administration of 2.5 mg/kg after 80 days; assay type: functional; details: route intraperitoneal; how it was run: as §4
# Mus musculus [34] = assay: Antitumor activity against ip implanted L1210 leukemia in mouse after ip administration of 2.5 mg/kg for 5 days expressed as increase in mean life span; assay type: functional; details: 120 h, route intraperitoneal; how it was run: as §3
# Mus musculus [35] = assay: Antitumor activity against ip implanted L1210 leukemia in mouse after iv administration of 2.5 mg/kg for 5 days expressed as increase in mean life span; details: 120 h
# Mus musculus [36] = assay: Antitumor activity against ip implanted P388 leukemia in mouse after ip administration of 2.5 mg/kg for 5 days expressed as increase in mean life span; assay type: functional; details: 120 h, route intraperitoneal; how it was run: as §2
# Mus musculus [37] = assay: Inhibition of sc implanted syngeneic colon 38 carcinoma by ip administration at 2.5 mg/kg on 1, 3, 5, 7, 9 days measured as inhibition ratio; assay type: functional; details: route subcutaneous; how it was run: as §5
smiles,measurement,setting,value
Cc1c2cc[n+]([C@@H]3O[C@H](CO)[C@H](O)[C@@H]3O)cc2c(C)c2c1[nH]c1ccc(O)cc12.[Cl-] (stereo in doubt; 43a),Cures,Mus musculus [1],6
same,ILS at 1.25 mg/kg,Mus musculus [2],68%
same,ILS at 5 mg/kg,Mus musculus [3],158%
same,ILS at 10 mg/kg,Mus musculus [4],> 332%
same,ILS at 20 mg/kg,Mus musculus [5],77%
same,ILS at 1.25 mg/kg,Mus musculus [6],46%
same,ILS at 8 mg/kg,Mus musculus [7],49%
same,Cures,Mus musculus [8],2
same,ILS at 40 mg/kg,Mus musculus [9],> 220%
same,ILS at 40 mg/kg,Mus musculus [10],> 281%
same,Cures,Mus musculus [11],2
same,ILS at 10 mg/kg,Mus musculus [12],44%
same,ILS at 5 mg/kg,Mus musculus [13],39%
same,Cures,Mus musculus [14],1
same,ILS at 20 mg/kg,Mus musculus [15],> 503%
same,T/C,Mus musculus [16],19%
same,ILS at 5 mg/kg,Mus musculus [17],102%
same,ILS at 32 mg/kg,Mus musculus [18],176%
same,ILS at 30 mg/kg,Mus musculus [19],> 967%
same,ILS at 20 mg/kg,Mus musculus [20],> 510%
same,ILS at 16 mg/kg,Mus musculus [21],81%
same,Cures,Mus musculus [22],2
same,ILS at 32 mg/kg,Mus musculus [23],134%
same,Cures,Mus musculus [24],3
same,ILS,Mus musculus [25],>377%
same,Cures,Mus musculus [26],4
same,T/C,Mus musculus [27],61%
same,T/C,Mus musculus [28],8%
Cc1c2ccncc2c(C)c2c1[nH]c1ccccc12 [ELLIPTECINE],ILS at 60 mg/kg,Mus musculus [29],139%
same,ILS at 120 mg/kg,Mus musculus [30],128%
COc1cccc2c1C(=O)c1c(O)c3c(c(O)c1C2=O)C[C@@](O)(C(=O)CO)C[C@@H]3O[C@H]1C[C@H](N)[C@H](O)[C@H](C)O1 [DOXORUBICIN],ILS at 2.5 mg/kg,Mus musculus [31],65%
same,ILS at 2.5 mg/kg,Mus musculus [32],> 257%
same,Cures,Mus musculus [33],5
same,ILS at 2.5 mg/kg,Mus musculus [34],90%
same,ILS at 2.5 mg/kg,Mus musculus [35],30%
same,ILS at 2.5 mg/kg,Mus musculus [36],> 675%
same,T/C,Mus musculus [37],31%
